Activity calls are given as the source filed them.
Columns and labels:
U-251 = experiment: Growth inhibition of human U251 cells; format: functional
DU-145 = experiment: Growth inhibition of human DU145 cells; format: functional
PC-3 = experiment: Growth inhibition of human PC3 cells; format: functional
SN12C = experiment: Growth inhibition of human SN12C cells; format: functional
[1] = Growth inhibition of human HL60(TB) cells; format: functional, HL-60(TB)
MOLT-4 = experiment: Growth inhibition of human MOLT4 cells; format: functional
[2] = Growth inhibition of human OVACR3 cells; format: functional
M14 = experiment: Growth inhibition of human M14 cells; format: functional
UO-31 = experiment: Growth inhibition of human UO31 cells; format: functional
HCC 2998 = experiment: Growth inhibition of human HCC2998 cells; format: functional
CAKI-1 = experiment: Growth inhibition of human CAKI1 cells; format: functional
SW-620 = experiment: Growth inhibition of human SW620 cells; format: functional; settings: read-out: pLC50 (the source's name) (converted)
SK-MEL-2 = experiment: Growth inhibition of human SK-MEL-2 cells; format: functional
SF-539 = experiment: Growth inhibition of human SF539 cells; format: functional
IGROV-1 = experiment: Growth inhibition of human IGROV1 cells; format: functional
NCI-H460 [3] = experiment: Growth inhibition of human NCI-H460 cells; format: functional; settings: read-out: pLC50 (the source's name) (converted)
SF-268 = experiment: Growth inhibition of human SF268 cells; format: functional
UACC-62 = experiment: Growth inhibition of human UACC62 cells; format: functional
NCI-H322M = experiment: Growth inhibition of human NCI-H322M cells; format: functional
ACHN = experiment: Growth inhibition of human ACHN cells; format: functional
HOP-62 = experiment: Growth inhibition of human HOP62 cells; format: functional
MDA-MB-435 = experiment: Growth inhibition of human MDA-MB-435 cells; format: functional
SNB-75 = experiment: Growth inhibition of human SNB75 cells; format: functional
[4] = Growth inhibition of human RPMI8266 cells; format: functional
A10 = experiment: Disruption of microfilament in rat A10 cells at 2.9 uM after 24 hrs by rhodamine-phalloidin assay; format: functional, cell-based
In short: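 A-10 smooth muscle cells grown on glass coverslips in BME with 10% fetal calf serum and exposed 24 h. Fixed in 3% paraformaldehyde, permeabilised with 0.2% Triton X-100, reduced with NaBH4, then stained 45 min with 100 nM TRITC-phalloidin for actin and with DAPI for DNA. Microfilament network scored by fluorescence microscopy.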

HT-29 = experiment: Growth inhibition of human HT29 cells; format: functional
NCI-H522 = experiment: Growth inhibition of human NCI-H522 cells; format: functional
MDA-MB-231 = experiment: Growth inhibition of human MDA-MB-231 cells; format: functional
SK-OV-3 = experiment: Growth inhibition of human SKOV3 cells; format: functional
UACC-257 = experiment: Growth inhibition of human UACC257 cells; format: functional
[5] = Growth inhibition of human […] cells; format: functional
COLO 205 = experiment: Growth inhibition of human COLO205 cells; format: functional
LOX IMVI = experiment: Growth inhibition of human LOX IMVI cells; format: functional
T47D = experiment: Growth inhibition of human T47D cells; format: functional
[6] = Growth inhibition of human OVACR5 cells; format: functional
SF-295 = experiment: Growth inhibition of human SF295 cells; format: functional
NCI/ADR-RES = experiment: Growth inhibition of human NCI/ADR-RES cells; format: functional
HCT-116 = experiment: Growth inhibition of human HCT116 cells; format: functional
Hs-578T = experiment: Growth inhibition of human HS578T cells; format: functional
[7] = Cytotoxicity against mouse Neuro2a cells after 48 hrs by MTT assay; format: functional; settings: N2a, read-out: LC50 (the source's name)
In short: (§1)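 Cells seeded at 6000/well and grown 24 h, then given test chemicals dissolved in DMSO and diluted in serum-free medium (DMSO under 0.5% final). Viability read by MTT reduction after 48 h exposure; LC50 reported. Method follows Alley et al.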

NCI-H226 = experiment: Growth inhibition of human NCI-H226 cells; format: functional
MCF7 = experiment: Growth inhibition of human MCF7 cells; format: functional
NCI-H23 = experiment: Growth inhibition of human NCI-H23 cells; format: functional
SK-MEL-28 = experiment: Growth inhibition of human SK-MEL-28 cells; format: functional
TK-10 = experiment: Growth inhibition of human TK10 cells; format: functional
HCT-15 = experiment: Growth inhibition of human HCT15 cells; format: functional
SNB-19 = experiment: Growth inhibition of human SNB19 cells; format: functional
KM12 = experiment: Growth inhibition of human KM12 cells; format: functional
A549 = experiment: Growth inhibition of human A549 cells; format: functional
SR = experiment: Growth inhibition of human SR cells; format: functional
NCI-H460 [8] = experiment: Cytotoxicity against human NCI-H460 cells after 48 hrs by MTT assay; format: functional; settings: NCI-H460, 48 h, read-out: LC50 (the source's name); in short: as §1
BT-549 = experiment: Growth inhibition of human BT549 cells; format: functional
HOP-92 = experiment: Growth inhibition of human HOP92 cells; format: functional
[9] = Growth inhibition of human OVACR4 cells; format: functional
SK-MEL-5 = experiment: Growth inhibition of human SK-MEL-5 cells; format: functional
EKVX = experiment: Growth inhibition of human EKVX cells; format: functional
K562 = experiment: Growth inhibition of human K562 cells; format: functional
786-0 = experiment: Growth inhibition of human 786-0 cells; format: functional
[10] = read-out: pLC50 (the source's name) (converted)

CC/C=C(\C)[C@H]1OC(=O)[C@H](C)N(C)C(=O)[C@H](C(C)C)NC(=O)CN(C)C(=O)[C@H]([C@H](C)CC)N(C)C(=O)[C@H](C(C)C)NC(=O)[C@@H]([C@@H](C)CC)OC(=O)/C(C)=C/C[C@H](O)[C@@H]1C [AURILIDE B]
active: Activity (A10)
3020 nM: CC50 (SK-MEL-5; [10])
> 100000 nM: CC50 (SW-620) | CC50 (SK-MEL-2; [10]) | CC50 (IGROV-1; [10]) | CC50 (ACHN; [10]) | CC50 [4, 10] | CC50 (HT-29; [10]) | TGI (HT-29; read-out: pTGI) | CC50 (NCI-H522; [10]) | CC50 (COLO 205; [10]) | TGI (COLO 205; read-out: pTGI) | CC50 (T47D; [10]) | CC50 (SF-295; [10]) | CC50 (Hs-578T; [10]) | CC50 (MCF7; [10]) | CC50 (SK-MEL-28; [10]) | CC50 (HCT-15; [10]) | CC50 (SNB-19; [10]) | CC50 (KM12; [10]) | TGI (KM12; read-out: pTGI) | CC50 [9, 10]
794 nM: CC50 (SF-268; [10])
< 10 nM: GI50 (U-251) | TGI (U-251; read-out: pTGI) | GI50 (DU-145) | CC50 (DU-145; [10]) | TGI (DU-145; read-out: pTGI) | GI50 (PC-3) | CC50 (PC-3; [10]) | TGI (PC-3; read-out: pTGI) | GI50 (SN12C) | GI50 ([1]; HL-60) | CC50 ([1]; HL-60, read-out: pLC50 (the source's name) (converted)) | TGI ([1]; HL-60, read-out: pTGI) | GI50 (MOLT-4) | CC50 (MOLT-4; [10]) | TGI (MOLT-4; read-out: pTGI) | GI50 [2] | TGI ([2]; read-out: pTGI) | GI50 (M14) | CC50 (M14; [10]) | TGI (M14; read-out: pTGI) | GI50 (UO-31) | CC50 (UO-31; [10]) | TGI (UO-31; read-out: pTGI) | GI50 (HCC 2998) | CC50 (HCC 2998; [10]) | TGI (HCC 2998; read-out: pTGI) | GI50 (CAKI-1) | TGI (CAKI-1; read-out: pTGI) | GI50 (SK-MEL-2) | TGI (SK-MEL-2; read-out: pTGI) | GI50 (SF-539) | CC50 (SF-539; [10]) | TGI (SF-539; read-out: pTGI) | GI50 (IGROV-1) | TGI (IGROV-1; read-out: pTGI) | GI50 (SF-268) | GI50 (UACC-62) | TGI (UACC-62; read-out: pTGI) | GI50 (NCI-H322M) | TGI (NCI-H322M; read-out: pTGI) | GI50 (ACHN) | GI50 (HOP-62) | CC50 (HOP-62; [10]) | TGI (HOP-62; read-out: pTGI) | GI50 (MDA-MB-435) | TGI (MDA-MB-435; read-out: pTGI) | TGI (SNB-75; read-out: pTGI) | GI50 [4] | TGI ([4]; read-out: pTGI) | GI50 (HT-29) | GI50 (NCI-H522) | TGI (NCI-H522; read-out: pTGI) | GI50 (MDA-MB-231) | TGI (MDA-MB-231; read-out: pTGI) | GI50 (SK-OV-3) | GI50 (UACC-257) | CC50 (UACC-257; [10]) | TGI (UACC-257; read-out: pTGI) | GI50 [5] | TGI ([5]; read-out: pTGI) | GI50 (COLO 205) | GI50 (LOX IMVI) | GI50 (T47D) | GI50 [6] | CC50 [6, 10] | TGI ([6]; read-out: pTGI) | GI50 (SF-295) | TGI (SF-295; read-out: pTGI) | GI50 (NCI/ADR-RES) | CC50 (NCI/ADR-RES; [10]) | TGI (NCI/ADR-RES; read-out: pTGI) | GI50 (HCT-116) | CC50 (HCT-116; [10]) | TGI (HCT-116; read-out: pTGI) | GI50 (NCI-H226) | CC50 (NCI-H226; [10]) | TGI (NCI-H226; read-out: pTGI) | GI50 (MCF7) | GI50 (NCI-H23) | CC50 (NCI-H23; [10]) | TGI (NCI-H23; read-out: pTGI) | GI50 (SK-MEL-28) | TGI (SK-MEL-28; read-out: pTGI) | GI50 (TK-10) | CC50 (TK-10; [10]) | TGI (TK-10; read-out: pTGI) | GI50 (HCT-15) | GI50 (SNB-19) | GI50 (KM12) | GI50 (A549) | CC50 (A549; [10]) | TGI (A549; read-out: pTGI) | GI50 (SR) | CC50 (SR; [10]) | TGI (SR; read-out: pTGI) | GI50 (BT-549) | GI50 (HOP-92) | TGI (HOP-92; read-out: pTGI) | GI50 [9] | TGI ([9]; read-out: pTGI) | GI50 (EKVX) | CC50 (EKVX; [10]) | TGI (EKVX; read-out: pTGI) | GI50 (K562) | TGI (K562; read-out: pTGI) | GI50 (786-0) | CC50 (786-0; [10]) | TGI (786-0; read-out: pTGI)
100 nM: CC50 (K562; [10])
77600 nM: CC50 (NCI-H460 [3])
83200 nM: CC50 (SNB-75; [10])
58900 nM: CC50 (HOP-92; [10])
19100 nM: TGI (MCF7; read-out: pTGI (converted))
10 nM: CC50 [7]
19.9 nM: TGI (SNB-19; read-out: pTGI (converted))
170 nM: TGI (HCT-15; read-out: pTGI (converted))
708 nM: TGI (Hs-578T; read-out: pTGI (converted))
38900 nM: CC50 (SK-OV-3; [10])
40 nM: CC50 (NCI-H460 [8])
219 nM: GI50 (SK-MEL-5)
490 nM: TGI (SK-MEL-5; read-out: pTGI (converted))

CC/C=C(\C)[C@H]1OC(=O)[C@H](C)N(C)C(=O)[C@H](C(C)C)NC(=O)CN(C)C(=O)[C@H]([C@H](C)CC)N(C)C(=O)[C@H](C(C)C)NC(=O)[C@@H](C(C)C)OC(=O)/C(C)=C/C[C@H](O)[C@@H]1C [AURILIDE C]
50 nM: CC50 [7]
130 nM: CC50 (NCI-H460 [8])

Source: ChEMBL document CHEMBL1157311, “Aurilides B and C, cancer cell toxins from a Papua New Guinea collection of the marine cyanobacterium Lyngbya majuscula” (2006)
